pIC50: −log10 of the molar value. Calls of active or inactive are those of the source. The rule behind the calls is not given here.
What was measured:
HCT-8 [1] = test: Antiproliferative activity against human HCT8 cells at 10 uM after 72 hrs by MTT assay relative to control; assay type: functional
Method in brief: (§1)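 Cells treated with or without compound at 10 μM for 72 h, proliferation measured by MTT (4 h, formazan in DMSO, 570 nm). Inhibition (%) relative to untreated cells; mean ± SD of three independent experiments.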

DLD-1 [2] = test: Antiproliferative activity against human DLD1 cells at 10 uM after 72 hrs by MTT assay relative to control; assay type: functional; method in brief: as §1
HCT-8 [3] = test: Antiproliferative activity against human HCT8 cells after 72 hrs by MTT assay; assay type: functional, cell-based; conditions: HCT-8, 72 h
Method in brief: (§2)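 HCT-8, DLD-1 and CCD841 cells seeded in 96-well plates, exposed to vehicle or compound for 72 h. MTT (5 mg/mL in PBS) added for a further 4 h, formazan dissolved in DMSO, absorbance read at 570 nm. IC50 taken as the concentration inhibiting 50% of proliferation; mean ± SD of three independent experiments.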

DLD-1 [4] = test: Antiproliferative activity against human DLD1 cells after 72 hrs by MTT assay; assay type: functional, cell-based; conditions: DLD-1, 72 h; method in brief: as §2
HCT-8 [5] = test: Antiproliferative activity against human HCT8 cells after 72 hrs in presence of ASA by MTT assay; assay type: functional, cell-based; conditions: HCT-8, 72 h; method in brief: as §2
DLD-1 [6] = test: Antiproliferative activity against human DLD1 cells after 72 hrs in presence of ASA by MTT assay; assay type: functional, cell-based; conditions: DLD-1, 72 h; method in brief: as §2
[7] = Cytotoxicity against human CCD-841 cells after 72 hrs by MTT assay; assay type: cell-based; conditions: CCD-841, 72 h; method in brief: as §2
[8] = Selectivity index, ratio of IC50 for human CCD-841 cells to IC50 for HCT8 human cells; assay type: toxicity; conditions: CCD-841 cells versus HCT8 cells, read-out: Ratio IC50
Method in brief: (§3)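 Ratio of the CCD841 MTT IC50 to the HCT-8 or DLD-1 IC50, each IC50 from a 72 h MTT assay (570 nm), mean of three independent experiments.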

[9] = Selectivity index, ratio of IC50 for human CCD-841 cells to IC50 for DLD1 human cells; assay type: toxicity; conditions: CCD-841 cells versus DLD1 cells; method in brief: as §3
HCT-8 [10] = test: Cell cycle arrest in human HCT8 cells assessed as accumulation at G0/G1 phase after 24 hrs by propidium iodide staining based flow cytometry; assay type: functional
HCT-8 [11] = test: Cell cycle arrest in human HCT8 cells assessed as accumulation at G1 phase at 2.5 uM after 24 hrs by propidium iodide staining based flow cytometry (reference value: 48.08%); assay type: functional
HCT-8 [12] = test: Cell cycle arrest in human HCT8 cells assessed as accumulation at S phase at 2.5 uM after 24 hrs by propidium iodide staining based flow cytometry (reference value: 36.19%); assay type: functional
HCT-8 [13] = test: Cell cycle arrest in human HCT8 cells assessed as accumulation at G2 phase at 2.5 uM after 24 hrs by propidium iodide staining based flow cytometry (reference value: 23.77%); assay type: functional
HCT-8 [14] = test: Cell cycle arrest in human HCT8 cells assessed as accumulation at G1 phase at 5 uM after 24 hrs by propidium iodide staining based flow cytometry (reference value: 48.08%); assay type: functional
HCT-8 [15] = test: Cell cycle arrest in human HCT8 cells assessed as accumulation at S phase at 5 uM after 24 hrs by propidium iodide staining based flow cytometry (reference value: 36.19%); assay type: functional
HCT-8 [16] = test: Cell cycle arrest in human HCT8 cells assessed as accumulation at G2 phase at 5 uM after 24 hrs by propidium iodide staining based flow cytometry (reference value: 23.77%); assay type: functional
HCT-8 [17] = test: Cell cycle arrest in human HCT8 cells assessed as accumulation at G1 phase at 10 uM after 24 hrs by propidium iodide staining based flow cytometry (reference value: 48.08%); assay type: functional
HCT-8 [18] = test: Cell cycle arrest in human HCT8 cells assessed as accumulation at S phase at 10 uM after 24 hrs by propidium iodide staining based flow cytometry (reference value: 36.19%); assay type: functional
HCT-8 [19] = test: Cell cycle arrest in human HCT8 cells assessed as accumulation at G2 phase at 10 uM after 24 hrs by propidium iodide staining based flow cytometry (reference value: 23.77%); assay type: functional
HCT-8 [20] = test: Induction of apoptosis in human HCT8 cells after 24 hrs by Annexin V-FITC/propidium iodide staining based flow cytometry; assay type: functional, cell-based
HCT-8 [21] = test: Induction of apoptosis in human HCT8 cells assessed as early apoptotic cells at 2.5 uM after 24 hrs by Annexin V-FITC/propidium iodide staining based flow cytometry (reference value: 0.25%); assay type: functional
HCT-8 [22] = test: Induction of apoptosis in human HCT8 cells assessed as late apoptotic cells at 2.5 uM after 24 hrs by Annexin V-FITC/propidium iodide staining based flow cytometry (reference value: 2.4%); assay type: functional
HCT-8 [23] = test: Induction of apoptosis in human HCT8 cells assessed as early apoptotic cells at 5 uM after 24 hrs by Annexin V-FITC/propidium iodide staining based flow cytometry (reference value: 0.25%); assay type: functional
HCT-8 [24] = test: Induction of apoptosis in human HCT8 cells assessed as late apoptotic cells at 5 uM after 24 hrs by Annexin V-FITC/propidium iodide staining based flow cytometry (reference value: 2.4%); assay type: functional
HCT-8 [25] = test: Induction of apoptosis in human HCT8 cells assessed as early apoptotic cells at 10 uM after 24 hrs by Annexin V-FITC/propidium iodide staining based flow cytometry (reference value: 0.25%); assay type: functional
HCT-8 [26] = test: Induction of apoptosis in human HCT8 cells assessed as late apoptotic cells at 10 uM after 24 hrs by Annexin V-FITC/propidium iodide staining based flow cytometry (reference value: 2.4%); assay type: functional
HCT-8 [27] = test: Induction of apoptosis in human HCT8 cells assessed as increase in cleaved caspase3 expression after 24 hrs by Western blotting analysis; assay type: functional, cell-based
Method in brief: (§4)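 HCT-8 cells (1 × 10^6/well, six-well plates) left overnight, then given 0.1% DMSO or compound (0, 2.5, 5, 10 μM) for 24 h. Lysed 30 min at 4 °C, cleared at 15000 rpm, protein by BCA. 20 μg per lane on 7.5% SDS-PAGE, moved to PVDF, blocked in 5% milk/TBS-0.05% Tween 20. Probed for caspase 3, cleaved caspase 3, PARP, cleaved PARP and GAPDH; ECL detection.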

HCT-8 [28] = test: Induction of apoptosis in human HCT8 cells assessed as increase in cleaved PARP expression after 24 hrs by Western blotting analysis; assay type: functional, cell-based; method in brief: as §4
HCT-8 [29] = test: Induction of reactive oxygen species generation in human HCT8 cells at 2.5 to 10 uM after 24 hrs by DCFH-DA staining based flow cytometry; assay type: functional, cell-based
Method in brief: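 HCT-8 cells exposed to 0, 2.5, 5 or 10 μM for 24 h, loaded with 10 μM DCFH-DA at 37 °C for 20 min, washed three times in PBS. Intracellular ROS as DCF fluorescence by flow cytometry, Ex/Em 488/530 nm.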

HCT-8 [30] = test: Antitumor activity against human HCT8 cells xenografted in BALB/c mouse assessed as reduction in tumor volume at 60 mg/kg, ip administered daily for 32 days measured every 4 days during compound dosing; assay type: functional, organism-based
Method in brief: (§5)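 Male BALB/c nude mice (5–6 weeks, 18–20 g) inoculated s.c. with 1 × 10^7 HCT-8 cells. At tumours of 180–200 mm³, mice randomized and dosed i.p. daily for 32 days with 60 mg/kg or an equal volume of Tween 80/PBS (5:95) vehicle. Caliper length and width every 4 days, TV = width² × length/2. Tumour weight and body weight also recorded; n = 6 per group, mean ± SD.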

HCT-8 [31] = test: Antitumor activity against human HCT8 cells xenografted in BALB/c mouse assessed as reduction in tumor weight at 60 mg/kg, ip administered daily for 32 days measured every 4 days during compound dosing relative to control; assay type: functional; set-up: scale not given: the % may be the effect or the level left; method in brief: as §5
Mus musculus = test: Toxicity in BALB/c mouse xenografted with human HCT8 cells assessed as change in body weight at 60 mg/kg, ip administered daily for 32 days; assay type: organism-based; conditions: in vivo, 768 h; method in brief: as §5

CC(=O)Oc1ccccc1C(=O)Oc1ccc(Br)cc1/C=C/C(=O)c1ccc(Cl)cc1
Activity (HCT-8 [1]): Active
Activity (DLD-1 [2]): Active

CC(=O)Oc1ccccc1C(=O)Oc1ccccc1/C=C/C(=O)c1ccc(Cl)cc1
Activity (HCT-8 [1]): >50%
Activity (DLD-1 [2]): >50%

COc1ccc(O)c(/C=C/C(=O)c2ccc(Cl)cc2)c1
pIC50 (HCT-8 [3]): 4.71
pIC50 (DLD-1 [4]): 4.83
pIC50 (HCT-8 [5]): 5.20
pIC50 (DLD-1 [6]): 5.16

COc1ccc(OC(=O)c2ccccc2OC(C)=O)c(/C=C/C(=O)c2ccc(Cl)cc2)c1
Activity (HCT-8 [1]): >50%
Activity (DLD-1 [2]): >50%
pIC50 (HCT-8 [3]): 5.62
pIC50 (DLD-1 [4]): 5.57
pIC50 [7]: 4.71
selectivity ratio [8]: 8
selectivity ratio [9]: 7.2
Activity (HCT-8 [10]): Dose-dependent effect
Activity (HCT-8 [11]): 48.08%
Activity (HCT-8 [12]): 34.16%
Activity (HCT-8 [13]): 17.76%
Activity (HCT-8 [14]): 51.03%
Activity (HCT-8 [15]): 38.16%
Activity (HCT-8 [16]): 10.82%
Activity (HCT-8 [17]): 56.46%
Activity (HCT-8 [18]): 34.77%
Activity (HCT-8 [19]): 8.77%
Activity (HCT-8 [20]): Dose-dependent effect
Activity (HCT-8 [21]): 9.7%
Activity (HCT-8 [22]): 6.41%
Activity (HCT-8 [23]): 14.22%
Activity (HCT-8 [24]): 13.49%
Activity (HCT-8 [25]): 21.46%
Activity (HCT-8 [26]): 37.01%
Activity (HCT-8 [27]): Dose-dependent effect
Activity (HCT-8 [28]): Dose-dependent effect
Activity (HCT-8 [29]): Active
Activity (HCT-8 [30]): Active
Activity (HCT-8 [31]): 42%
Activity (Mus musculus): Non-Toxic

CC(=O)Oc1ccccc1C(=O)Oc1ccc(C)cc1/C=C/C(=O)c1ccc(Cl)cc1
Activity (HCT-8 [1]): Active
Activity (DLD-1 [2]): Active

CC(=O)Oc1ccccc1C(=O)Oc1ccc(F)cc1/C=C/C(=O)c1ccc(Cl)cc1
Activity (HCT-8 [1]): >50%
Activity (DLD-1 [2]): >50%
pIC50 (HCT-8 [3]): 5.57
pIC50 (DLD-1 [4]): 5.46

CC(=O)Oc1ccccc1C(=O)Oc1ccccc1/C=C/C(=O)c1ccc(Br)cc1
Activity (HCT-8 [1]): Active
Activity (DLD-1 [2]): Active

CC(=O)Oc1ccccc1C(=O)O [ASPIRIN]
pIC50 (HCT-8 [3]): < 4.00
pIC50 (DLD-1 [4]): < 4.00

CC(=O)Oc1ccccc1C(=O)Oc1ccccc1/C=C/C(=O)c1ccc(C)cc1
Activity (HCT-8 [1]): Active
Activity (DLD-1 [2]): Active

COc1cccc(/C=C/C(=O)c2ccc(Cl)cc2)c1OC(=O)c1ccccc1OC(C)=O
Activity (HCT-8 [1]): Active
Activity (DLD-1 [2]): Active

CC(=O)Oc1ccccc1C(=O)Oc1ccccc1/C=C/C(=O)c1ccc(C#N)cc1
Activity (HCT-8 [1]): Active
Activity (DLD-1 [2]): Active

COc1ccc(C(=O)/C=C/c2ccccc2OC(=O)c2ccccc2OC(C)=O)cc1
Activity (HCT-8 [1]): Active
Activity (DLD-1 [2]): Active

CC(=O)Oc1ccccc1C(=O)Oc1ccccc1/C=C/C(=O)c1ccc([N+](=O)[O-])cc1
Activity (HCT-8 [1]): >50%
Activity (DLD-1 [2]): >50%

O=C(/C=C/c1cc(F)ccc1O)c1ccc(Cl)cc1
pIC50 (HCT-8 [3]): 4.59
pIC50 (DLD-1 [4]): 4.88
pIC50 (HCT-8 [5]): 5.03
pIC50 (DLD-1 [6]): 5.10

COc1ccc(/C=C/C(=O)c2ccc(Cl)cc2)c(OC(=O)c2ccccc2OC(C)=O)c1
Activity (HCT-8 [1]): Active
Activity (DLD-1 [2]): Active

O=c1[nH]cc(F)c(=O)[nH]1 [FLUOROURACIL]
pIC50 [7]: 4.45

CC(=O)Oc1ccccc1C(=O)Oc1ccc(Cl)cc1/C=C/C(=O)c1ccc(Cl)cc1
Activity (HCT-8 [1]): Active
Activity (DLD-1 [2]): Active
